Assay results published in ChEMBL document CHEMBL1136304, “Synthesis and structure-activity relationships of thieno[2,3-d]pyrimidine-2,4-dione derivatives as potent GnRH receptor antagonists” (Bioorg Med Chem Lett, 2003).

Columns and labels:
[1] = molecular target: T1, Gonadotropin-releasing hormone receptor (Homo sapiens, UniProt P30968); experiment: Binding affinity towards human gonadotropin-releasing hormone receptor
T1 sequence (P30968 whole entry): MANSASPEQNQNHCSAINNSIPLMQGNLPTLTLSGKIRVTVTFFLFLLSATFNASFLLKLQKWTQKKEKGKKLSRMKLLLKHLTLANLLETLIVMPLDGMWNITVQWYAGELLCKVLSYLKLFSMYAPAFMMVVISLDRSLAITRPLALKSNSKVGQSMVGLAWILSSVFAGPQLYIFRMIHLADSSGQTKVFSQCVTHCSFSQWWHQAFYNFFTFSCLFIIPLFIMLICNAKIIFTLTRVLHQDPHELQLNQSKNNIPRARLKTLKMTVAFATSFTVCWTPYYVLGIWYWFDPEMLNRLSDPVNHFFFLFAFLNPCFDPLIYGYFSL
In short: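 Cloned human GnRH receptor stably expressed in HEK293 cells, binding measured in a 96-well filtration format. Results expressed as Ki. Key compounds were run in 3–8 independent experiments.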

[2] = molecular target: T2, Gonadotropin-releasing hormone receptor (Rattus norvegicus, UniProt P30969); experiment: Binding affinity towards rat Gonadotropin-releasing hormone receptor
T2 sequence (P30969 whole entry): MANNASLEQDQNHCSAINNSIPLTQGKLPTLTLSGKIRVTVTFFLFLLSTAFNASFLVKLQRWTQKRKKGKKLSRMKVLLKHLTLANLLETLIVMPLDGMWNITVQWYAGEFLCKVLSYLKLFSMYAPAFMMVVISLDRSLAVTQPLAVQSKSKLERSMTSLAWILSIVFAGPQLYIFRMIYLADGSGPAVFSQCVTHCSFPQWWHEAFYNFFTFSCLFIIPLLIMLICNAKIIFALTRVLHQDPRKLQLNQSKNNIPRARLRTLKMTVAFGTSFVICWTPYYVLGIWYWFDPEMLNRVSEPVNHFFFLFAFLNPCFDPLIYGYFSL

[3] = Partition coefficient (logP); assay type: physicochemical; details: octanol/water
[4] = pKa value was determined; assay type: physicochemical

CN(CCc1ccccc1)Cc1c(-c2ccc([N+](=O)[O-])cc2)sc2c1c(=O)n(-c1ccccc1)c(=O)n2Cc1c(F)cccc1F showed a Ki [1] of 170 nM.

CC(C)Nc1ccc(-c2sc3c(c2CN(C)Cc2ccccc2)c(=O)n(-c2ccccc2)c(=O)n3Cc2c(F)cccc2F)cc1 showed a Ki [1] of 88 nM.

Work on CN(C)Cc1c(-c2ccc([N+](=O)[O-])cc2)sc2c1c(=O)n(-c1ccccc1)c(=O)n2Cc1c(F)cccc1F yielded a Ki [1] of 640 nM.

Compound Cc1cc(-c2c(OCC[C@@H]3CCN3)c3cc(C(=O)Nc4ccncn4)c(Cl)cc3[nH]c2=O)cc(C)c1C has an IC50 [2] of 4 nM.

With CC(C)CNc1ccc(-c2sc3c(c2CN(C)Cc2ccccc2)c(=O)n(-c2ccccc2)c(=O)n3Cc2c(F)cccc2F)cc1 the Ki [1] was 17 nM.

CN(Cc1ccccc1)Cc1c(-c2ccc(N)cc2)sc2c1c(=O)n(-c1ccccc1)c(=O)n2Cc1c(F)cccc1F gave a Ki [1] of 36 nM.

Compound CCN(CC)CCN(C)Cc1c(-c2ccc([N+](=O)[O-])cc2)sc2c1c(=O)n(-c1ccccc1)c(=O)n2Cc1c(F)cccc1F has a Ki [1] of 76 nM.

O=c1c2c(CN3CCNCC3)c(-c3ccc([N+](=O)[O-])cc3)sc2n(Cc2c(F)cccc2F)c(=O)n1-c1ccccc1 showed a Ki [1] of 460 nM.

C[C@H](N)C(=O)Nc1ccc(-c2sc3c(c2CN(C)Cc2ccccc2)c(=O)n(-c2ccccc2)c(=O)n3Cc2c(F)cccc2F)cc1 gave a Ki [1] of 43 nM.

Compound COCCN(C)Cc1c(-c2ccc([N+](=O)[O-])cc2)sc2c1c(=O)n(-c1ccccc1)c(=O)n2Cc1c(F)cccc1F has a Ki [1] of 170 nM.

CONC(=O)Nc1ccc(-c2sc3c(c2CN(C)Cc2ccccc2)c(=O)n(-c2ccccc2)c(=O)n3Cc2c(F)cccc2F)cc1 [SUFUGOLIX] gave a logP [3] of 6.5 and a pKa [4] of 5.

CCNc1ccc(-c2sc3c(c2CN(C)Cc2ccccc2)c(=O)n(-c2ccccc2)c(=O)n3Cc2c(F)cccc2F)cc1 gave a Ki [1] of 11 nM.

In the case of CN(Cc1ccccc1)Cc1c(-c2ccc(NC(=O)CCN)cc2)sc2c1c(=O)n(-c1ccccc1)c(=O)n2Cc1c(F)cccc1F, the Ki [1] is reported as 360 nM.

CN(Cc1ccccc1)Cc1c(-c2ccc(NC(=O)C(F)(F)F)cc2)sc2c1c(=O)n(-c1ccccc1)c(=O)n2Cc1c(F)cccc1F showed a Ki [1] of 16 nM.

CN(CCc1ccccn1)Cc1c(-c2ccc([N+](=O)[O-])cc2)sc2c1c(=O)n(-c1ccccc1)c(=O)n2Cc1c(F)cccc1F gave a Ki [1] of 0.6 nM.

For CC(C)CC(N)C(=O)Nc1ccc(-c2sc3c(c2CN(C)Cc2ccccc2)c(=O)n(-c2ccccc2)c(=O)n3Cc2c(F)cccc2F)cc1 (single isomer, unassigned), the Ki [1] was 58 nM.

CCCCN(C)Cc1c(-c2ccc([N+](=O)[O-])cc2)sc2c1c(=O)n(-c1ccccc1)c(=O)n2Cc1c(F)cccc1F showed a Ki [1] of 270 nM.

In the case of CC(C)C(=O)Nc1ccc(-c2sc3c(c2CN(C)Cc2ccccc2)c(=O)n(-c2ccccc2)c(=O)n3Cc2c(F)cccc2F)cc1, the Ki [1] is reported as 2.9 nM.

Work on CN(Cc1ccccn1)Cc1c(-c2ccc([N+](=O)[O-])cc2)sc2c1c(=O)n(-c1ccccc1)c(=O)n2Cc1c(F)cccc1F yielded a Ki [1] of 9 nM.

CN(Cc1ccccc1)Cc1c(-c2ccc([N+](=O)[O-])cc2)sc2c1c(=O)n(-c1ccccc1)c(=O)n2Cc1c(F)cccc1F gave a Ki [1] of 180 nM.

CN(Cc1ccccc1)Cc1c(-c2ccc(NC(=O)CN)cc2)sc2c1c(=O)n(-c1ccccc1)c(=O)n2Cc1c(F)cccc1F gave a Ki [1] of 150 nM.

With CN(Cc1ccccc1)Cc1c(-c2ccc(N(C)C)cc2)sc2c1c(=O)n(-c1ccccc1)c(=O)n2Cc1c(F)cccc1F the Ki [1] was 61 nM.

With CC(=O)Nc1ccc(-c2sc3c(c2CN(C)Cc2ccccc2)c(=O)n(-c2ccccc2)c(=O)n3Cc2c(F)cccc2F)cc1 the Ki [1] was 4.1 nM.

Work on CN(Cc1ccccc1)Cc1c(-c2ccc(NC(=O)CCCN)cc2)sc2c1c(=O)n(-c1ccccc1)c(=O)n2Cc1c(F)cccc1F yielded a Ki [1] of 300 nM.
